This is a sample that favours compounds with a hit; in the whole collection about 3.8% have one here.
ARNT-TACC3 inh – disruptors of human ARNT/TACC3 interaction. Q9Y6A5. AlphaScreen His-ARNT PAS-B/GST-TACC3 binding, luminescence; TACC3 fragment carries E629A point mutation. inhibition, % at 9.99 µM. hit rate 0.66% among 390,000;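 active = mean inhibition of replicates at least 50% and at least half of replicates each reaching 50%; inconclusive = half or more replicates reach 50% but mean below 50%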
XiGFP reactiv – activators of X-chromosome reactivation in mouse fibroblasts; XiGFP mouse fibroblasts, % GFP-positive cells imaging, 3 d; cells co-treated with 5-aza-dC sensitizer; scaled so ellipticine positive control = 100%; activation, % at 7.58 µM; hit rate 0.055% among 360,000; AID 743238;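 active = mean normalized replicate activation at least 10% and every replicate at or above 10%; inconclusive = only one of the two criteria met; inactive = mean below 10% and not all replicates reach 10%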
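assay system = SV40-immortalized XiGFP fibroblast cells, line 68-5-11 | buffer or medium = DMEM plus 5-aza-dC sensitizer | doses = single-point pinned compound dosing | times = 3-day compound exposure, then 15 min fixation at room temperature | benchmarks = positive control ellipticine, 6 µM final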
FN deposit inh – fibronectin deposition inhibition. AH1F fibroblasts, Alexa488-fibronectin deposition fluorescence, overnight. inhibition, % at 12.6 µM. hit rate 0.086% among 350,000. AID 743247;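 active = mean inhibition across replicates of 30% or more, regardless of how many single replicates reach that level; inconclusive = mean under 30% yet at least half of replicates reach 30%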
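Material: AH1F fibroblast monolayer depositing Alexa488-labelled fibronectin into matrix | Input: 10000 AH1F cells/well | Medium: DMEM plus 2% serum, read in PBS | Reagent: Alexa488-fibronectin, 24 nM final in well | Compound dosing: One dose per compound, pinned | Schedule: 1 h adhesion, overnight exposure | Measured by: Fluorescence at 485 nm excitation, 525 nm emission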
DENV2 CPE rescue – inhibitors of DENV2 cytopathic effect | hit rate 1.7% among 350,000 | DENV2-infected cells, cytopathic effect rescue, plate reader | CPE inhibition, % at 9.99 µM; in the data active = CPE inhibition above about 20%, passing the limit was not always enough; inconclusive = no clear call, values can overlap the other calls; tested in BHK-21 cells
SIRT5 inh – inhibitors of human sirtuin-5 desuccinylase. AID 652115. hit rate 1.1% among 330,000. inhibition, % at 15 µM. Purified SirT5, succinyl-peptide AMC, trypsin-coupled fluorescence. Q9NXA8; in the data active = inhibition above about 15%; inconclusive = no clear call, values can overlap the other calls
Target sequence (Q9NXA8 whole entry, looked up): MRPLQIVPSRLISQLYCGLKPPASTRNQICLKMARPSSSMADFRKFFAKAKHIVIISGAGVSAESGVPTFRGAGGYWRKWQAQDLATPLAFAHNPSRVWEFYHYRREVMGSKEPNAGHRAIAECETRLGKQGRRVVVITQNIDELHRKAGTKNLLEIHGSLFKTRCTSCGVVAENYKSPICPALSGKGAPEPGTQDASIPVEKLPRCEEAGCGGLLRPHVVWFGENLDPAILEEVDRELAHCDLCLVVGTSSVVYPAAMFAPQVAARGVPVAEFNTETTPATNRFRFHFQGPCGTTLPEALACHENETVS
FGF22 binding – shifts melting point of recombinant human FGF22. hit rate 1.5% among 340,000. activity (Tm shift, normalised), % at 9.99 µM. Q9HCT0. recombinant FGF22 thermal shift, SYPRO orange fluorescence; percent of sucrose octasulfate shift, DMSO zero. AID 651658;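 active = mean Tm shift, scaled 0 neutral to 100 positive control, at about 1.3% or above, every replicate too, limit read from the data; inconclusive = no clear call, values can overlap the other calls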
Target sequence (Q9HCT0 whole entry, looked up): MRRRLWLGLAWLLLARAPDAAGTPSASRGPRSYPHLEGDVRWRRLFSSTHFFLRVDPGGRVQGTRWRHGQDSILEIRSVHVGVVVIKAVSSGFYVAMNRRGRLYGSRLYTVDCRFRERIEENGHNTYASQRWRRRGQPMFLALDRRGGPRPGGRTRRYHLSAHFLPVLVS
Hits are given with their value; 0 = inactive; ? = inconclusive; - = no result shown.

SMILES	ARNT-TACC3 inh	XiGFP reactiv	FN deposit inh	DENV2 CPE rescue	SIRT5 inh	FGF22 binding
COC(=O)C1CCC(=S)N1C(=O)c1ccccc1 (stereo not given)	0	0	0	0	-	0
COc1cc(/C=N/NC(=O)COc2ccccc2[N+](=O)[O-])ccc1OC(=O)c1ccco1	0	0	0	26.6	0	0
CCCCNc1c(-c2ccc(OC)c(SC(C)CC)c2)nc2cc(C)ccn12 (stereo not given)	0	0	0	0	-	0
O=S1(=O)CCOC[C@H](Cc2ccccc2)N1Cc1ccc(F)cc1	0	0	0	?	-	0
C[C@@H]1CN([C@@H](C)CO)C(=O)Cc2cc(NC(=O)Nc3cccc4ccccc34)ccc2O[C@H]1CN(C)Cc1ccccc1	0	0	-	20.4	0	0
CC(C)(C)[S@](=O)N1Cc2cc(C(=O)NCc3ccccc3F)nc(-c3cccc(-c4ccncc4)c3)c2[C@@H]1CCO	0	0	0	0	0	0
CCCC#Cc1ccc([C@@H]2[C@H](CO)N3C(=O)CN(C(=O)Nc4ccc(F)cc4)C[C@@H]23)cc1	-	0	-	0	0	-
C[C@@H]1CN([C@@H](C)CO)C(=O)c2cccc(NC(=O)C3CC3)c2O[C@@H]1CN(C)S(=O)(=O)c1cccs1	0	0	-	0	0	0
O=C(NCc1ccccc1)C1CC(=O)N(C2CCCCC2)C1 (stereo not given)	0	0	0	0	0	0
COc1cccc(C#Cc2ccc3c(c2)[C@@H]2[C@@H](CCN2S(=O)(=O)c2ccccc2)[C@@H](CO)N3)c1	-	0	0	45	-	-
CO[C@H]1CN(C)C(=O)c2cc(NS(=O)(=O)c3ccc(C)cc3)ccc2OC[C@H](C)N(C(=O)NC(C)C)C[C@H]1C	0	0	0	0	0	0
Cc1cccc(/C(N)=N/OC(=O)COc2ccccc2Cl)c1	0	0	0	0	17	0
Cc1cc(NC(=O)CSc2nnc(CNC(=O)c3ccc(C(C)(C)C)cc3)o2)no1	47	0	0	0	0	0
O=[N+]([O-])c1cc(Cl)ccc1N1CCCC1	0	0	0	0	0	43.6
CCS(=O)(=O)c1ncc(Cl)c(C(=O)Nc2ccc(S(=O)(=O)N(C)c3ccccc3)cc2)n1	0	0	67	0	0	0
CC(=O)N(C)C[C@@H]1Oc2ncc(C#CC3(O)CCCC3)cc2C(=O)N([C@H](C)CO)C[C@H]1C	0	0	0	0	0	0
Cc1ccc(CNC(=O)CSc2ccc(-c3ccccn3)nn2)cc1	0	0	0	0	-	0
C[C@@H]1CCCCO[C@H](CN(C)C(=O)Nc2ccc(F)cc2)[C@H](C)CN([C@@H](C)CO)C(=O)c2cc(NC(=O)c3ccncc3)ccc2O1	0	0	0	0	0	0
C[C@H]1CN([C@@H](C)CO)C(=O)c2cc(NC(=O)CCN3CCOCC3)ccc2O[C@@H]1CN(C)C(=O)Nc1ccc2c(c1)OCO2	0	0	-	0	0	0
Cc1ccc(C(=O)N2CCN(Cc3ccc4c(c3)OCO4)CC2)cc1S(=O)(=O)N1CCOCC1	-	0	0	0	16.0	0
Cc1ccc(S(=O)(=O)N2C[C@H]3n4c(=O)ccc(=O)n4C[C@H](OC(=O)NCc4ccccc4)[C@@]3(O)C2)cc1	-	0	0	0	0	0
OC[C@@H]1[C@H](c2ccc(-c3ccc(F)cc3)cc2)[C@H]2CN(Cc3ccccn3)CCCCN12	0	0	-	33	0	0
Cc1ccccc1N1CC(C(=O)O)CC1=O (stereo not given)	-	0	0	0	28.7	0

Bioassay records deposited in PubChem by Broad Institute.
